Where a SMILES comes first, the peptide text is derived from it. [ ]: non-standard residue; d: D form. The star is where a group is joined. Phe(4-F) = N[CH](Cc1ccc(F)cc1)C(=O)O; Tos = Cc1ccc(S(=O)(=O)*)cc1
Biological target: Integrin alpha-V/beta-3 (Homo sapiens) (UniProt P05106+P06756)
Assay: Inhibition of human alphaVbeta3 receptor expressed in african green monkey Vero E6 cells assessed as inhibition of SNV infection in cells at 1 uM by immunofluorescent assay
Format: cell-based
Outline: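 Vero E6 cells (10^4/well, duplicate wells) were grown 24 h at 37 °C in MEM with 2.5% FBS. They were pretreated 1 h at 37 °C with small molecules (1 µM) or cyclic peptides (2 mM, in PBS pH 7.4). SNV strain SN77734 (500–1,000 FFU/ml) was then added for 1 h, then washed out. After 24–36 h, cells were fixed and stained with anti-SNV N plus FITC antibody, and foci counted. % inhibition is relative to untreated cells, normalized to ReoPro 80 µg/ml set as 80%; at least 4 replicates.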

Row | SMILES | inhibition [%]
1 | O=C(C(Cc1ccccc1)NS(=O)(=O)c1cccc2cccnc12)N1CCC2(CC1)OCCO2 (configuration not stated) | 9
2 | O=C(NCc1ccc2c(c1)OCO2)C(Cc1ccccc1)NS(=O)(=O)c1cccc2nsnc12 (configuration not stated) | 0
3 | CC(NC(=O)C(Cc1ccccc1)NS(=O)(=O)c1cccc2nsnc12)c1ccccc1 (configuration not stated) | 2
4 | CCCN(CCC)CCNC(=O)C(Cc1ccccc1)NS(=O)(=O)c1cccc2nsnc12 (configuration not stated) | 34
5 | COc1ccc(OC)c(NC(=O)C(Cc2ccccc2)NS(=O)(=O)c2cccc3nsnc23)c1 (configuration not stated) | 6.4
6 | Cc1cccc(NC(=O)C(Cc2ccccc2)NS(=O)(=O)c2cccc3nsnc23)n1 (configuration not stated) | 17.7
7 | O=C(C(Cc1ccccc1)NS(=O)(=O)c1cccc2cccnc12)N1CCOCC1 (configuration not stated) | 4.5
8 | Cc1ccc(Cl)cc1NC(=O)C(Cc1ccccc1)NS(=O)(=O)c1cccc2cccnc12 (configuration not stated) | 14
9 | Cc1ccc(S(=O)(=O)NC(Cc2ccc(F)cc2)C(=O)NC(CCCNC(=N)N)C(=O)O)cc1 (configuration not stated) (Tos-[Phe(4-F)]-Arg-OH; configuration not given here) | 0
10 | O=C(O)CCCCCNC(=O)/C(=C/c1ccccc1)NC(=O)c1ccco1 | 0
11 | CCOC(=O)c1sc2nc(SCC(=O)NCc3ccccc3)n(Cc3ccco3)c(=O)c2c1C | 25.9
12 | O=C(CCCn1c(=O)c2sccc2n(Cc2ccc(F)cc2)c1=O)NCc1ccco1 | 0
13 | COc1ccc(CCNC(=O)C(Cc2ccccc2)NS(=O)(=O)c2cccc3nsnc23)cc1OC (configuration not stated) | 0
14 | O=C(c1ccco1)N1CCN(C(=O)C(Cc2ccccc2)NS(=O)(=O)c2ccc3nsnc3c2)CC1 (configuration not stated) | 22
15 | O=C(NCC1COc2ccccc2O1)C(Cc1ccccc1)NS(=O)(=O)c1ccc2nsnc2c1 (configuration not stated) | 20
16 | O=C(C(Cc1ccccc1)NS(=O)(=O)c1ccc2nsnc2c1)N1CCn2c1nc1ccccc12 (configuration not stated) | 0
17 | O=C(Nc1ccccc1Cl)C(Cc1ccccc1)NS(=O)(=O)c1cccc2nsnc12 (configuration not stated) | 10
18 | O=C(CCn1c(=O)c2ccccc2n(Cc2cc(=O)n3ccccc3n2)c1=O)NCc1ccco1 | 15
19 | COc1ccccc1CNC(=O)C1CCCN(c2ncnc3onc(-c4ccc(F)cc4)c23)C1 (configuration not stated) | 16

Row | SMILES | inhibition [%]
20 | O=C(C(Cc1ccccc1)NS(=O)(=O)c1ccc2nsnc2c1)N1CCC2(CC1)OCCO2 (configuration not stated) | 6
21 | COc1ccc(CCNC(=O)CN(CCc2ccccc2)S(=O)(=O)c2ccccc2)cc1OC | 15.2
22 | O=C(NC1CCCc2ccccc21)C(Cc1ccccc1)NS(=O)(=O)c1cccc2nsnc12 (configuration not stated) | 0
23 | CCOC(=O)N1CCC(NC(=O)C(Cc2ccccc2)NS(=O)(=O)c2cccc3nsnc23)CC1 (configuration not stated) | 0
24 | Cc1cccc(OCC(=O)N/N=C/c2ccc(OC(=O)/C=C/c3ccco3)cc2)c1 | 8
25 | CCc1ccc(CNC(=O)C2CCCN(c3ncnc4onc(-c5ccc(F)cc5)c34)C2)cc1 (configuration not stated) | 7
26 | Cc1nnc(SCC(=O)NCCc2cccs2)c2nn(-c3ccccc3)c(C)c12 | 17
27 | Cc1ccc(C)c(NC(=O)C(Cc2ccccc2)NS(=O)(=O)c2cccc3cccnc23)c1 (configuration not stated) | 0
28 | COc1ccc(N2CCN(C(=O)Cc3csc4nc(-c5ccc(F)cc5)cn34)CC2)cc1 | 0
29 | O=C(NCc1ccccc1Cl)C(Cc1ccccc1)NS(=O)(=O)c1cccc2cccnc12 (configuration not stated) | 21.4
30 | CC1(C)CC(=O)c2cc(C(=O)NCCCN3CCOCC3)c(=O)n(-c3ccc(Cl)cc3)c2C1 | 18
31 | Nc1c([S+]([O-])Cc2ccc(Cl)cc2)sc2nc(-c3cccs3)cc(-c3ccccc3)c12 (configuration not stated) | 1
32 | CN1CCN(C(=O)C(Cc2ccccc2)NS(=O)(=O)c2cccc3cccnc23)CC1 (configuration not stated) | 0
33 | COc1ccc(S(=O)(=O)NC(CC(=O)NCc2ccc3c(c2)OCO3)c2ccco2)cc1 (configuration not stated) | 0
34 | O=C(NCc1cccc(Cl)c1)C1CCCN(c2ncnc3onc(-c4ccc(F)cc4)c23)C1 (configuration not stated) | 6
35 | Cc1cc(NC(=O)C(Cc2ccccc2)NS(=O)(=O)c2cccc3cccnc23)no1 (configuration not stated) | 9.6
36 | O=C(NCCc1ccccc1)C(Cc1ccccc1)NS(=O)(=O)c1ccc(Br)cc1 (configuration not stated) | 6.4
37 | CCOC(=O)N1CCN(C(=O)C(Cc2ccccc2)NS(=O)(=O)c2ccc3nsnc3c2)CC1 (configuration not stated) | 4
